Apaf-1 act: human Apaf-1 activation; 330,000 compounds, 0.31% hits; O14727; activity change, negative = activation, % at 20 µM; Apaf-1 apoptosome caspase-3 activation, DEVD-Rh110 fluorescence; hits give low values;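 active = activity change at or below -40% at 20 µM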
Target sequence (O14727 whole entry, looked up): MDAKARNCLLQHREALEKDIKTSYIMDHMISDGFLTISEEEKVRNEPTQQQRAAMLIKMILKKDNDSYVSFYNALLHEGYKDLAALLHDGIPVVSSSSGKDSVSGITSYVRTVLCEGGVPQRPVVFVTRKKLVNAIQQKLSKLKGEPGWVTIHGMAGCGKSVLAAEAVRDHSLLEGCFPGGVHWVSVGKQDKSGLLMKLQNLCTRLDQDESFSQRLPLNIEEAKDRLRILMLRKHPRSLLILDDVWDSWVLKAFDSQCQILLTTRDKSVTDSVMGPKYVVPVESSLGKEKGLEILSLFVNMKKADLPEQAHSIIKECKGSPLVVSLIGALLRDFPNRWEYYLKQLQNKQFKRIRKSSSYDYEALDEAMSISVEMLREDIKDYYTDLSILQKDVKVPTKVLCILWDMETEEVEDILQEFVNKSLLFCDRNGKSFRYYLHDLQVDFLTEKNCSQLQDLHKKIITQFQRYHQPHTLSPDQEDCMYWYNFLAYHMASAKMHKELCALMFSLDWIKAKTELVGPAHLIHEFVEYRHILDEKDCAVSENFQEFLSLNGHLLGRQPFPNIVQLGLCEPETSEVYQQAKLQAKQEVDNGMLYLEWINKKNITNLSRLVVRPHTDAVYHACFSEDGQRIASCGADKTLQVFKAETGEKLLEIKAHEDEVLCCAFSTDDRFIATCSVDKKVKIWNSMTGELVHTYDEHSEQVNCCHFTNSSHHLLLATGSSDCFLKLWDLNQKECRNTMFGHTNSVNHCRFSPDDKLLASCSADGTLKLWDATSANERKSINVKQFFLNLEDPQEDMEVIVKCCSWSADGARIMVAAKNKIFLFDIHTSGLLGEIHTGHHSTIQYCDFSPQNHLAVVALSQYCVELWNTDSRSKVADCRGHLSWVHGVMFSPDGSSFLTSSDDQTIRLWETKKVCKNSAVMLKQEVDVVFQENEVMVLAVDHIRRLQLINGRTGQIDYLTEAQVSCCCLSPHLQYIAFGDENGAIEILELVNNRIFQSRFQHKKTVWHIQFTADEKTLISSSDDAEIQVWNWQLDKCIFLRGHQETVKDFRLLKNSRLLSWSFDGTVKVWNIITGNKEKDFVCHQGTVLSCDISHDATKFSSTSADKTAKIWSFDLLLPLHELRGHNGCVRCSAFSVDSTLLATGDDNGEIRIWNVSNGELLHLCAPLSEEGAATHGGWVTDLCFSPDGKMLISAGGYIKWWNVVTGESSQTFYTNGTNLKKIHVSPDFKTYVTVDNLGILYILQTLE
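system = biochemical Apaf-1 apoptosome reconstitution | buffer or medium = 20 mM HEPES pH 7.5 with CHAPS, BSA | also added = dATP and cytochrome c as apoptosome triggers, (Z-DEVD)2-Rh110 substrate | incubation = 30 min compound preincubation and 50 min reaction, both room temperature | measured by = fluorescence, 540 nm emission, 480 nm excitation | read-out basis = Caspase-3 cleavage activity downstream of Apaf-1 activation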
Rh110 interf act: interferes with Rh110 fluorescence, flagging false Apaf-1 activators. 980 tested, under 10 active. AID 504616. fluorescence interference (activity change), % at 20 µM, hits read low. shares compounds with Apaf-1 act. Rh110 fluorescence interference, quenched caspase reaction, Ex480/Em540;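 active = mean activity change at or below -40% when tested at 20 µM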
Apaf-1 act conf2: Apaf-1 (human) activation, single-dose confirmed; 980 compounds, 5% hits; reconstituted apoptosome caspase-3 activity, DEVD-Rh110 fluorescence; hits give low values; shares compounds with Apaf-1 act; AID 504617; activity change, negative = activation, % at 20 µM;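 active = mean activity change at or below -40%, meaning activation of 40% or more, at 20 µM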
* = called active by the depositor; nt = not tested or not shown. The list is a sample of the results.

SMILES	Apaf-1 act	Rh110 interf act	Apaf-1 act conf2
CC(=O)c1cccc(N(CC(=O)Nc2ccccc2C(=O)N2CCCC2)S(C)(=O)=O)c1	-323*	nt	nt
COc1ccccc1/C=C1/C(=O)N(c2ccccc2)N=C1C	93	nt	nt
CCc1ccc2nc(NC(=O)CSCc3c(C)noc3C)sc2c1	46	nt	nt
Cc1ccc(OCCNC(=O)CCNS(=O)(=O)c2ccc(C)cc2)cc1	-605*	16	13
CC1CC(C)CN(CCCNC(=O)CN2C(=O)c3cccnc3Oc3ccc(Cl)cc32)C1 (stereo unspecified)	-148*	-1	9
CC(=O)Nc1ccc(S(=O)(=O)NCc2ccc3c(c2)cc(C)n3C)cc1	51	nt	nt
Cc1cc(N)c2cc(NC(=O)/C=C/c3ccccc3Cl)ccc2n1	64	nt	nt
N#CCCn1[nH]c(-c2ccccc2)cc1=O	72	nt	nt
COc1ccc(Cn2c(N)c(C#N)c3nc4ccccc4nc32)cc1OC	86	nt	nt
CC(C)NC[C@@H](O)c1ccc(O)c(O)c1	43	nt	nt
CCCCNc1c(-c2ccc(SC(C)CC)cc2)nc2cnccn12 (stereo unspecified)	60	nt	nt
C[N+]1(C)CCC(=C2c3ccccc3CC(=O)c3sccc32)CC1	57	nt	nt
CN1CCN(CCOc2cccc(Cl)c2)CC1	-50*	15	13
CCn1c2ccccc2c2c3ncc4cccn4c3ccc21	62	nt	nt
CCOC(=O)c1[nH]c2ccc(Br)cc2c1NC(=O)CCN1CCCC(C)C1 (stereo unspecified)	97	nt	nt
CCCCn1nnc(NC(=O)Cc2ccc(Cl)cc2)n1	-95*	4	-3
CC(C)c1ccccc1OCC(=O)N(C)CC(=O)Nc1ccc(F)cc1	-505*	-2	9
Nc1ccnc(C(F)(F)F)c1C(=O)c1ccccc1	-43*	7	0
COc1ccc(O)c(N)c1	76	nt	nt
COC(=O)/C(=C/Nc1ccc(O)cc1)[N+](=O)[O-]	91	nt	nt
N=c1n(CC(=O)c2ccc(Br)s2)c2ccccc2n1Cc1ccccc1	42	nt	nt
COCCCn1c(=O)c2sccc2n(Cc2ccccc2C)c1=O	60	nt	nt
Oc1ccc(C=Nc2ccc3ncccc3c2)c(O)c1	95	nt	nt
CC(=O)N=Cc1c(C)c(C#N)c(=O)n(C)c1O	44	nt	nt
Cc1ccc(C)c(NC(=O)CN(C)C(=O)c2cccc(S(=O)(=O)N3CCN(Cc4ccccc4)CC3)c2)c1	41	nt	nt
SMILES	Apaf-1 act	Rh110 interf act	Apaf-1 act conf2
S=c1[nH]nc(-c2ccncc2)n1/N=C/c1cn(-c2ccccc2)nc1-c1ccc(Cl)cc1	-59*	-1	-19
O=S(=O)(Nc1ccc(O)c2ccccc12)c1ccc(Br)cc1	57	nt	nt
O=C(CNC(=O)c1ccc(Br)cc1)c1ccc(Br)cc1	-463*	-6	13
CCCCCc1cc(=O)oc2c(C(CCN3CCCCC3)c3ccc4c(c3)OCO4)c(OC)cc(OC)c12 (stereo unspecified)	66	nt	nt
COc1ccc2nc(C)cc(N/N=C/c3ccccc3)c2c1	50	nt	nt
CCCCNC(=O)C(C)N(CCN(C)C)C(=O)CCCN1C(=O)NC(c2ccc([N+](=O)[O-])cc2)C(C(=O)OCc2ccccc2)=C1C (stereo unspecified)	45	nt	nt
Nc1ccc(N)c(C(=O)O)c1	67	nt	nt
O=C1NCCCC2c3cc(O)c4ccccc4c3OC12N1CCCCC1 (stereo unspecified)	93	nt	nt
COc1ccc(C(=O)N(Cc2ccccc2)c2cccc(C)c2)cc1S(=O)(=O)N1CCOCC1	45	nt	nt
CCCCCCCCCCOC(=O)Cn1c(COc2ccccc2)[n+](C)c2ccccc21	73	nt	nt
CCC(=O)N(CCc1ccccc1C)Cc1cc2cc3c(cc2[nH]c1=O)OCO3	41	nt	nt
O=C1OC(Nc2ccc3ncccc3c2)c2ccccc21 (stereo unspecified)	82	nt	nt
CCCNC(=O)c1ccc(SC)cc1OC	-174*	9	5
COc1nc(N/N=C/c2ccc(-c3ccccc3[N+](=O)[O-])o2)nc(N2CCOCC2)n1	54	nt	nt
C#CCOCCOCCOCCNc1nc(N2CCN(C(=O)CCCCCCCCCCNC(=O)[C@H](CCCCN)n3cc(C[C@@H](C)CC)nn3)CC2)nc(N2CCN(C(=O)CCCCCCCCCCNC(=O)[C@H](CCCN=C(N)N)n3cc(C[C@@H](C)CC)nn3)CC2)n1	55	nt	nt
CC(C)n1ncc2c(C(=O)Nc3ccc(S(N)(=O)=O)cc3)cc(C3CC3)nc21	75	nt	nt
Cc1cccc(C)c1NC(=O)c1sc(Cl)nc1C	-201*	10	11
Nc1ccc(N2CCCCCC2)cc1	93	nt	nt
NC(=O)CSc1ncc(-c2ccc([N+](=O)[O-])cc2)[nH]1	-244*	15	8
O=C(NCc1ccccc1)c1ccc(CN(c2ccccn2)S(=O)(=O)c2ccccc2)cc1	-115*	4	2
COc1ccc(CCNC(=O)CSc2nnc(C(C)N(C)C)n2Cc2ccccc2)cc1OC (stereo unspecified)	-60*	22	15
CCOc1ccccc1NC(=O)c1cc(-c2ccccn2)nc2ccccc12	53	nt	nt
C[C@H](CO)N1C[C@H](C)[C@@H](CN(C)Cc2ccc(Oc3ccccc3)cc2)Oc2c(NC(=O)C3CC3)cccc2C1=O	43	nt	nt
CN(C)Cc1cc(O)c(CN(C)C)cc1O	65	nt	nt
COc1ccc(NS(=O)(=O)c2cccc(C(=O)N3CCCCCCC3)c2)cc1	45	nt	nt
SMILES	Apaf-1 act	Rh110 interf act	Apaf-1 act conf2
Cc1c(C(=O)Nc2ccncc2)sc2nc(-c3ccc(F)cc3)cn12	-44*	7	-27
COc1cc(/C=C/c2cc[n+](C)cc2)ccc1OCC(=O)Nc1ccc(Cl)c(Cl)c1	73	nt	nt
COc1ccc2cc(C(c3nnnn3C3CCCC3)N3CCc4ccccc4C3)c(=O)[nH]c2c1 (stereo unspecified)	72	nt	nt
CC(C)c1ccc2[nH]c(O)c(N=NC(=O)c3ccc(CSc4nncn4C)cc3)c2c1	-74*	2	10
CC(C)=CCC/C(C)=C/CNC(=O)C[C@H]1C[C@H](C(=O)N2CCOCC2)[C@@]2(C)c3[nH]c4cc(-c5ccco5)ccc4c3CCN2C1=O	44	nt	nt
COc1ccc(-c2cc(C)no2)cc1S(=O)(=O)NCCc1ccco1	-382*	5	-1
Nc1scc2c(C(=O)N/N=C/c3ccc(Cl)cc3)nn(-c3ccccc3)c(=O)c12	42	nt	nt
Cn1c2c(c(=O)n(C)c1=O)CN(CCCN1CCOCC1)CN2	-59*	7	2
O=C(OCC(=O)c1c[nH]c2ccccc12)c1cc(Br)ccc1O	-339*	8	9
Cc1cc(C)c2sc(N(CCN(C)C)C(=O)CCS(=O)(=O)c3ccccc3)nc2c1	53	nt	nt
COC(=O)c1ccc(C(=O)Nc2ccc(N)cc2N)cc1	48	nt	nt
Cc1noc(C)c1S(=O)(=O)N1CCCC(C(=O)NCC2CCCO2)C1 (stereo unspecified)	-89*	9	12
COc1ccc(C(=O)CN2C(=O)c3ccccc3C2=O)cc1	-165*	10	11
Cc1cc(C)c(S(=O)(=O)/N=C2\C=C(NS(=O)(=O)c3ccccc3)C(=O)c3ccccc32)c(C)c1	64	nt	nt
CCN1CCN(C2=C(NS(=O)(=O)c3ccc(C)cc3)C(=O)c3ccccc3C2=O)CC1	77	nt	nt
Cc1cc(C)n(-c2cc(Cl)cc(Cl)c2)c(=O)c1C#N	-403*	12	11
